ANO1 block – inhibitors of mouse TMEM16A calcium-activated chloride channel; Q8BHY3; HEK293 TMEM16A/YFP iodide influx fluorescence, ionomycin; normalized B-score (activity score, 25-100; higher = stronger inhibition) at 10 µM; actives 1.2% (n = 310,000);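 active = ratio plate-corrected score three or more library SD toward inhibition, starting fluorescence score within five deviations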;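 note: score derived from kinetic fluorescence span divided by baseline fluorescence per well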
Target sequence (Q8BHY3 whole entry, looked up): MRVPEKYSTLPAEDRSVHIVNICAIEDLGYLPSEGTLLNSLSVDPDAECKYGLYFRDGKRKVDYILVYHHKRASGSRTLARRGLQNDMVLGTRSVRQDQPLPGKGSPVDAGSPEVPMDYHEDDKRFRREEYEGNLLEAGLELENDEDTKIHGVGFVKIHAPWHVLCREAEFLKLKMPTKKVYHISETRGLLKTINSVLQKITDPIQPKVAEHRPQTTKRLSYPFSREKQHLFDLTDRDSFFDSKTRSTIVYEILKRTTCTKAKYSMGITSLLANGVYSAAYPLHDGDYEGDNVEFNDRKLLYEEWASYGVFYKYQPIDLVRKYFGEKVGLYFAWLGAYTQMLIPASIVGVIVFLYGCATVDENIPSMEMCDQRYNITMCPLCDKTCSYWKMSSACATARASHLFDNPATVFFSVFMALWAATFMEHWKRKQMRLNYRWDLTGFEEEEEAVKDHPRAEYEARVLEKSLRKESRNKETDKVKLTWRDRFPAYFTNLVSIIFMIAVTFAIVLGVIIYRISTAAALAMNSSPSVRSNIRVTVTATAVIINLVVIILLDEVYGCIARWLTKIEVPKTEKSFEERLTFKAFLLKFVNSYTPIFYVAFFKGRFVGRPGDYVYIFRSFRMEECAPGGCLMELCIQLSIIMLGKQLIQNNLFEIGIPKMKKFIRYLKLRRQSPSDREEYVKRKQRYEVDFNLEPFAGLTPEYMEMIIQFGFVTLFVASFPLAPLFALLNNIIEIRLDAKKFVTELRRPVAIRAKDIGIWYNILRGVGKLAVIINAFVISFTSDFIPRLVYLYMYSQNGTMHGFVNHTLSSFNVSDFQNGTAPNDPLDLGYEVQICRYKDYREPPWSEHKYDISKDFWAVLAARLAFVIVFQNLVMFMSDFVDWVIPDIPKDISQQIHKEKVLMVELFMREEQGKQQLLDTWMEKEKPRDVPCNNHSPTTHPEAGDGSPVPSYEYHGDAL
ANO1 activ – activates or potentiates the mouse TMEM16A chloride channel; B-score at 10 µM; Q8BHY3; HEK293 TMEM16A/YFP-H148Q/I152L, iodide quench fluorescence; active compounds read low; actives 0.3% (n = 340,000);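 active = fluorescence-ratio B-score plate-corrected deviation score at least 3 library SD below zero, with starting fluorescence score within 5 deviations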;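 note: channel opened by trigger with iodide after compound preincubation; score built on the fluorescence ratio of max minus min over baseline; more negative score means more quench and so TMEM16A activation or potentiation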
UBC13 inh – human UBC13 polyubiquitination inhibition | UBC13 polyubiquitin chain formation, TR-FRET | inhibition, % at 20 µM | actives 0.47% (n = 330,000) | AID 485273; in the data active = inhibition above about 45%, passing the limit was not always enough
FID counter – counter-screen for HCV NS3 helicase inhibitors: DNA intercalator displacement; DNA fluorescent intercalator displacement, fluorescence; inhibition, % at 7.9 µM; actives 0.17% (n = 290,000); in the data active = inhibition above about 37%;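 note: 0% = vehicle and 100% = reference compound; higher means more ethidium bromide displaced from hairpin DNA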
Apaf-1 inh – blocks human Apaf-1 apoptosome activity | O14727 | reconstituted apoptosome caspase-3 activity, DEVD-Rh110 fluorescence | inhibition, % at 20 µM | actives 0.71% (n = 330,000); active = inhibition of at least 40% at 20 µM;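 note: plate controls were DMSO wells for no effect and DEVD-CHO caspase inhibitor wells for full effect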
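Medium: Hepes buffer, pH 7.5 / System: biochemical Apaf-1 apoptosome reconstitution / Measured by: Rh110 fluorescence, excitation 480 nm, emission 540 nm / Times: compound with Apaf-1, dATP, procaspase-3 30 min, then 50 min reaction, room temperature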
Starred values were filed as active, the others as inactive. Compounds with a hit are over-represented: about 2.4% of the library has one in this group of screens.

How did CCCN(CCC)CCCNC(=O)CC(C(=O)N1CCc2ccccc21)n1ccnc1 (configuration not stated) do in these assays?
ANO1 block: 25*; ANO1 activ: inactive; UBC13 inh: 6; FID counter: 3; Apaf-1 inh: -4

How did C#CCOCCOCCOCCNc1nc(N2CCN(C(=O)CCCCCCCCCCNC(=O)[C@@H]([C@H](C)O)n3cc(C)nn3)CC2)nc(N2CCN(C(=O)CCCCCCCCCCNC(=O)[C@@H]([C@H](C)O)n3cc(C)nn3)CC2)n1 do in these assays?
ANO1 block: inactive; ANO1 activ: inactive; UBC13 inh: 22; Apaf-1 inh: 30

Results for Cc1ccc(S(=O)(=O)NC(=O)c2ccc(-c3ccc(-c4ccccc4)cc3)o2)c(C)c1 ?
ANO1 block: 100*; UBC13 inh: -29; FID counter: -10; Apaf-1 inh: 31

Results for COc1cc([N+](=O)[O-])ccc1-c1ccc(/C=N\n2cnnc2)o1 ?
ANO1 block: inactive; ANO1 activ: inactive; UBC13 inh: -7; FID counter: -6; Apaf-1 inh: -11

What do the screens show for `COc1ccc(CC2(CO)CCN(Cc3cc4ccccc4o3)CC2)cc1`?
ANO1 block: 25*; ANO1 activ: inactive; UBC13 inh: 8; FID counter: 7; Apaf-1 inh: -4

How did O=C(NCCCO)/C(=C\c1ccco1)NC(=O)c1ccco1 do in these assays?
ANO1 block: inactive; ANO1 activ: inactive; UBC13 inh: -4; FID counter: -6; Apaf-1 inh: -18

How did Cc1ccc(C2(c3ccc(C)cc3)CC2C(=O)Nc2ccc([N+](=O)[O-])cc2O)cc1 (configuration not stated) do in these assays?
ANO1 block: 100*; ANO1 activ: inactive; UBC13 inh: -38; FID counter: 9; Apaf-1 inh: 9

How did CCCc1nc2cc(Cl)c([N+](=O)[O-])cc2o1 do in these assays?
ANO1 block: 100*; ANO1 activ: inactive; UBC13 inh: -6; FID counter: 1; Apaf-1 inh: 0

How did C#CCOCCOCCOCCNc1nc(N2CCN(C(=O)CCCCCCCCCCNC(=O)[C@H](CCCCN)n3cc(C[C@@H](C)CC)nn3)CC2)nc(N2CCN(C(=O)CCCCCCCCCCNC(=O)[C@H](CCCCN)n3cc(C[C@@H](C)CC)nn3)CC2)n1 do in these assays?
ANO1 block: 25*; ANO1 activ: -22*

How did NC1=C(Br)C(=O)c2ccccc2C1=O do in these assays?
ANO1 block: inactive; ANO1 activ: inactive; UBC13 inh: -360; FID counter: 4; Apaf-1 inh: 71*

What do the screens show for `O=C(C1CCN(S(=O)(=O)c2cccc3nsnc23)CC1)N1CC=C(c2ccccc2)CC1`?
ANO1 block: 25*; ANO1 activ: inactive; UBC13 inh: -14; FID counter: -23; Apaf-1 inh: 20

Results for COc1ccccc1C(=O)Nc1c(C(=O)N(CCN(C)C)Cc2ccco2)oc2ccccc12 ?
ANO1 block: inactive; ANO1 activ: inactive; UBC13 inh: 27; FID counter: 37*; Apaf-1 inh: 18

Results for Oc1ccc(Cl)cc1Sc1cc(Cl)ccc1O ?
ANO1 activ: -5.6*

How did COc1ccc(N2CCN(CCCNC(=O)CCC(=O)N3CCOc4ccc(Cl)cc43)CC2)cc1 do in these assays?
ANO1 block: inactive; ANO1 activ: inactive; UBC13 inh: 12; FID counter: 15; Apaf-1 inh: 3

Results for Cc1cc2nc3n(c2cc1C)CC1CC(C(=O)NCc2cccc(Br)c2)N(C)C31 (configuration not stated) ?
ANO1 block: inactive; ANO1 activ: inactive; UBC13 inh: 11; Apaf-1 inh: -3

What do the screens show for `CC(=O)NC(CC(=O)NC(C)c1ccc(Cl)cc1Cl)c1ccccc1` (configuration not stated)?
ANO1 block: inactive; ANO1 activ: -32*; UBC13 inh: -11; FID counter: -13; Apaf-1 inh: 6

What do the screens show for `CC(C)Cn1c(N)c(C(=O)COC(=O)CCNS(=O)(=O)c2ccccc2)c(=O)n(C)c1=O`?
ANO1 block: 25*; ANO1 activ: inactive; UBC13 inh: 1; Apaf-1 inh: 2

Results for C[C@H]1CN([C@@H](C)CO)C(=O)Cc2cc(NC(=O)CCC(F)(F)F)ccc2O[C@H]1CN(C)Cc1ccc(C(F)(F)F)cc1 ?
ANO1 activ: inactive; UBC13 inh: 8; Apaf-1 inh: 25

Results for COc1cccc(OCCSc2nc(N)cc(N)n2)c1 ?
ANO1 block: 25*; ANO1 activ: inactive; UBC13 inh: -1; FID counter: 0; Apaf-1 inh: 12

What do the screens show for `N#C/C(=C\c1ccc(O)c(O)c1)C(=O)Nc1ccccc1`?
ANO1 block: inactive; ANO1 activ: -5.2*; UBC13 inh: -54; Apaf-1 inh: -5

Results for O=C(Nc1cccc(F)c1)/C(=C/c1ccco1)NC(=O)c1ccco1 ?
ANO1 block: inactive; ANO1 activ: inactive; UBC13 inh: -10; FID counter: -16; Apaf-1 inh: 9

What do the screens show for `O=C(NNC(=S)Nc1ccc(F)cc1)c1cccc([N+](=O)[O-])c1`?
ANO1 block: inactive; ANO1 activ: inactive; UBC13 inh: -6; FID counter: 1; Apaf-1 inh: -8

Results for COc1ccc2nc(C)cc(N3CCOCC3)c2c1 ?
ANO1 block: inactive; ANO1 activ: inactive; UBC13 inh: -10; FID counter: 3; Apaf-1 inh: -12

How did COC(=O)[C@]1(C)CCC[C@@]2(C)C3CC[C@@]4(C)C[C@]3(CCC21)CC(=O)N4 (some centres not stated) do in these assays?
ANO1 activ: inactive; UBC13 inh: -8; Apaf-1 inh: 9

How did O=C(c1ccc(Cl)c(Cl)c1)N1CCN(c2ccccn2)CC1 do in these assays?
ANO1 block: inactive; ANO1 activ: inactive; UBC13 inh: -6; FID counter: -19; Apaf-1 inh: -12

How did Cc1ccccc1C(=O)Nc1cc(S(=O)(=O)N2CCCCC2)ccc1N1CCN(C)CC1 do in these assays?
ANO1 block: inactive; ANO1 activ: inactive; UBC13 inh: 18; FID counter: 15; Apaf-1 inh: 0

Results for Cn1c(=O)c2c(nc3n2CC(O)CN3c2ccc(O)cc2)n(C)c1=O (configuration not stated) ?
ANO1 block: inactive; ANO1 activ: inactive; UBC13 inh: -12; FID counter: -1; Apaf-1 inh: 6

Results for C#CCOCCOCCOCCNc1nc(N2CCN(C(=O)[C@H]([C@@H](C)CC)n3cc([C@@H](N)CC(C)C)nn3)CC2)nc(N2CCN(C(=O)[C@H](Cc3cc4ccccc4[nH]3)n3cc([C@@H](N)CC(C)C)nn3)CC2)n1 ?
UBC13 inh: 40; Apaf-1 inh: 58*

What do the screens show for `O=C1c2cccc3cccc(c23)C(=O)N1CC1CCN(S(=O)(=O)c2ccccc2)CC1`?
ANO1 activ: inactive

What do the screens show for `CCS(=O)(=O)c1ncc(CO)n1CCc1ccccc1`?
ANO1 block: inactive; ANO1 activ: inactive; UBC13 inh: 4; FID counter: -2; Apaf-1 inh: 1

How did C#CCN1C=C(C(=O)OCC)C(C)N(Cc2ccccc2I)S1(=O)=O (configuration not stated) do in these assays?
ANO1 activ: -5*; Apaf-1 inh: 16

Screening results as filed in PubChem.
